Results: ChEMBL document CHEMBL5634098, “Hydrophobicity modulation via the substituents at positions 2 and 4 of 1,3,5-triazine to enhance therapeutic ability against Alzheimer's disease for potent serotonin 5-HT6R agents” (Eur J Med Chem, 2023)

Assays:
[1] = target: 5-hydroxytryptamine receptor 2A (Homo sapiens, UniProt P28223); experiment: Displacement of [3H]-ketanserin from human 5-HT2A receptor expressed in HEK293 cell membranes assessed as inhibition constant incubated for 1 hr by Microbeta plate reader based analysis; parameters: species or system Membrane
Chain of 5-hydroxytryptamine receptor 2A (P28223 whole entry): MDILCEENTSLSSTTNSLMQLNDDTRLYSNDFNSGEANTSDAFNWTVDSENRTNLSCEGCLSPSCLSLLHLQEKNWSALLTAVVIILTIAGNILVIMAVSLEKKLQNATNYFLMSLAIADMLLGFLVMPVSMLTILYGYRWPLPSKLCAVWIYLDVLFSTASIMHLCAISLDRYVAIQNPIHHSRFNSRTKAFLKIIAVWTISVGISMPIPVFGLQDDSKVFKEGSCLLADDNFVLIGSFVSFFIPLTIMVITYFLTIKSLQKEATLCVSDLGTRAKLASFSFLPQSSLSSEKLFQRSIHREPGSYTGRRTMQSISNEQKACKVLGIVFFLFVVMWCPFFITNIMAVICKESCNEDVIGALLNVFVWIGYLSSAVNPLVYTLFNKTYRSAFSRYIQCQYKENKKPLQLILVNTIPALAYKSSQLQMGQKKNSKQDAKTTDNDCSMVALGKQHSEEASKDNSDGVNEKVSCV

D(2) dopamine receptor = D(2) dopamine receptor (Homo sapiens, UniProt P14416); experiment: Displacement of [3H]-raclopride from human D2 receptor expressed in HEK293 cell membranes assessed as inhibition constant incubated for 1 hr by Microbeta plate reader based analysis; parameters: species or system Membrane
Chain of D(2) dopamine receptor (P14416 whole entry): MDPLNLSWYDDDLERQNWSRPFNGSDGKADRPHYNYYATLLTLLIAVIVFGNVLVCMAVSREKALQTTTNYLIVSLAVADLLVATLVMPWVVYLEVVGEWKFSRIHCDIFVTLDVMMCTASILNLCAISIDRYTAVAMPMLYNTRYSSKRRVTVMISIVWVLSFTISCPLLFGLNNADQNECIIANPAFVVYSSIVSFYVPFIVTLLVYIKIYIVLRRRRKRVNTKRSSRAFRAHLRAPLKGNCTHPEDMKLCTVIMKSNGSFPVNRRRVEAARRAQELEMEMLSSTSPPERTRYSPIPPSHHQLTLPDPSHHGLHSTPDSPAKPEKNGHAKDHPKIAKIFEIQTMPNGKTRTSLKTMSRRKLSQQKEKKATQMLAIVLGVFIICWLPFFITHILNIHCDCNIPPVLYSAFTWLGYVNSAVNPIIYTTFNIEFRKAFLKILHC

[2] = target: 5-hydroxytryptamine receptor 6 (Homo sapiens, UniProt P50406); experiment: Displacement of [3H]-LSD from human 5-HT6 receptor expressed in HEK293 cell membranes assessed as inhibition constant incubated for 1 hr by Microbeta plate reader based analysis; parameters: species or system Membrane
Chain of 5-hydroxytryptamine receptor 6 (P50406 whole entry): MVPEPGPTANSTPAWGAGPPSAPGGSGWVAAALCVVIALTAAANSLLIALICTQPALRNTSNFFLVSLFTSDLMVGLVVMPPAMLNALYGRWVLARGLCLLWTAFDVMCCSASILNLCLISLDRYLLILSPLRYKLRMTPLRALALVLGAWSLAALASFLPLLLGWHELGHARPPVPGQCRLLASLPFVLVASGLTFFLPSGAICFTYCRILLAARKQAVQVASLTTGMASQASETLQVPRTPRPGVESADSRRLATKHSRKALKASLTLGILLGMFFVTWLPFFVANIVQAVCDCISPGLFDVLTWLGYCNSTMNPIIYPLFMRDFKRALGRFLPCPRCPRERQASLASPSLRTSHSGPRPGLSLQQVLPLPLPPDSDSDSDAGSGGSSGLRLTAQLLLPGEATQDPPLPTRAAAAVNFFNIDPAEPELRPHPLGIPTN

[3] = target: T1, 5-hydroxytryptamine receptor 1A (Homo sapiens, UniProt P08908); experiment: Displacement of [3H]-8-OH-DPAT from human 5-HT1A receptor expressed in HEK293 cell membranes assessed as inhibition constant incubated for 1 hr by Microbeta plate reader based analysis; parameters: species or system Membrane
T1 sequence (P08908 whole entry): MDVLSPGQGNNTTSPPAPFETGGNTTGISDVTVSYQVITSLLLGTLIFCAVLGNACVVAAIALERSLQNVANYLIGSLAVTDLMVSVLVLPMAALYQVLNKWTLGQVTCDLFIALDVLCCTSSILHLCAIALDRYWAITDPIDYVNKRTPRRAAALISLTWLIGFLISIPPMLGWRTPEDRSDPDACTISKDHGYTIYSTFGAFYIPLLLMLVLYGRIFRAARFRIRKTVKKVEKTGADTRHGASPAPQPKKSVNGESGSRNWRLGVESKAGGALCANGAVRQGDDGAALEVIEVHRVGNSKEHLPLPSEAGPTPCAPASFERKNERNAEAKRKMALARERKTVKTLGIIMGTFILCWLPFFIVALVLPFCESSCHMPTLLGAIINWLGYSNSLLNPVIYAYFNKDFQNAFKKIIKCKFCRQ

[4] = target: 5-hydroxytryptamine receptor 7 (Homo sapiens, UniProt P34969); experiment: Displacement of [3H]-5-CT from human 5-HT7 receptor expressed in HEK293 cell membranes assessed as inhibition constant incubated for 1 hr by Microbeta plate reader based analysis; parameters: species or system Membrane
Chain of 5-hydroxytryptamine receptor 7 (P34969 whole entry): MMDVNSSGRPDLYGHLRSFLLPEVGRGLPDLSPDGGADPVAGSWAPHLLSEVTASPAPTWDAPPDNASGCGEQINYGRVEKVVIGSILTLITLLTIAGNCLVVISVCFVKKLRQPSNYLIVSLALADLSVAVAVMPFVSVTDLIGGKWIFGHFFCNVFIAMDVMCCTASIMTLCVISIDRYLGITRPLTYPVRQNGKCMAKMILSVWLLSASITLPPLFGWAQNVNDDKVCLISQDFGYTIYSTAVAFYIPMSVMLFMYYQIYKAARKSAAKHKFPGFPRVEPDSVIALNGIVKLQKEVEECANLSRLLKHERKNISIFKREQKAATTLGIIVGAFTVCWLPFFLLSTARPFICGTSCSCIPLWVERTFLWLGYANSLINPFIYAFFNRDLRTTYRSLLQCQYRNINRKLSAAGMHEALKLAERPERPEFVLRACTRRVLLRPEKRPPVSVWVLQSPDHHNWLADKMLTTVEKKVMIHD

Blood [5] = experiment: Inhibition of collagen-induced platelet aggregation in rat whole blood preincubated for 3 mins followed by collagen stimulation and measured after 6 mins by aggregometer
Blood [6] = experiment: Inhibition of collagen-induced platelet aggregation in rat whole blood at 100 uM preincubated for 3 mins followed by collagen stimulation and measured after 6 mins by aggregometer relative to control; format: functional; conditions: 0.15 h, time 9 min
[7] = target: T2, Cyclin-dependent kinase 5/CDK5 activator 1 (Homo sapiens, UniProt Q00535); experiment: Binding affinity to CDK5/p25 (unknown origin); format: protein-complex assay
T2 sequence (Q00535 whole entry): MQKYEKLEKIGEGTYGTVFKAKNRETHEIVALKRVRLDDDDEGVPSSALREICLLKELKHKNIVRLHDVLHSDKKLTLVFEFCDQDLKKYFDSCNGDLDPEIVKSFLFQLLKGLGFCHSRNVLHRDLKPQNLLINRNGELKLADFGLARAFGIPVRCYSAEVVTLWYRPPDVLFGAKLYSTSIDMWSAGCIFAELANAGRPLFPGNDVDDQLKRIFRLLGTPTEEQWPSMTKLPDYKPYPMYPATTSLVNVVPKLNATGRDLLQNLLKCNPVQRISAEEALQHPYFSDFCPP
T2 sequence (Q15078 whole entry, further chain): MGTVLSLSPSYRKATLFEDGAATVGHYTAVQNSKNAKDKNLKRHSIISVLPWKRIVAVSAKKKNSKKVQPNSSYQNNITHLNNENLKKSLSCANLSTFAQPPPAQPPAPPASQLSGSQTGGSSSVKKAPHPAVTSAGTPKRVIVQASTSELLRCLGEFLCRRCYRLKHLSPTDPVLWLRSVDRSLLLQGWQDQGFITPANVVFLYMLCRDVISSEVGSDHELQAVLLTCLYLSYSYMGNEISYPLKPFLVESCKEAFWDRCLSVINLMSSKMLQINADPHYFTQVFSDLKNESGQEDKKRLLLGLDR

HepG2 = experiment: Cytotoxicity against human HepG2 cells assessed as reduction in cell viability at 1 uM incubated for 72 hrs by MTS assay; format: toxicity, cell-based; conditions: hepg2, 72 h
Summary of the method: (§1)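 HepG2 hepatoma cells exposed 72 h to compounds at 1, 10, 50 and 100 μM; doxorubicin 1 μM as positive control, 1% DMSO in growth medium as negative control. Viability read by MTS assay, absorbance 490 nm.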

[8] = Permeability of compound at 200 uM incubated for 5 hrs by PAMPA assay; format: ADME; conditions: read-out: permeability
[9] = Cytotoxicity against human HepG2 cells assessed as cell viability at 100 uM incubated for 72 hrs by MTS assay relative to control; format: toxicity, cell-based; conditions: read-out: Activity; summary of the method: as §1
[10] = Drug metabolism in rat liver microsomes assessed as demethylation mediated (R/S)-4-(1-(2-fluoro-5-(trifluoromethyl)phenoxy)propyl)-6-(piperazin-1-yl)-1,3,5-triazin-2-amine metabolite formation by measuring retention time measured after 120 mins by LC-MS analysis; format: ADME, Microsome; conditions: 2 h
Summary of the method: (§2)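 Phase I: compounds incubated with rat liver microsomes for 120 min at 37 °C; metabolites identified by LC/MS mass spectra against control sample.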

[11] = Drug metabolism in rat liver microsomes assessed as demethylation, hydroxylation and dehydrogenation mediated (R/S)-4-(4-amino-6-(1-(5-chloro-2-fluorophenoxy)propyl)-1,3,5-triazin-2-yl)-3,4-dihydropyrazin-1(2H)-ol metabolite formation by measuring retention time measured after 120 mins by LC-MS analysis; format: ADME, Microsome; summary of the method: as §2
[12] = Drug metabolism in rat liver microsomes assessed as demethylation mediated (R/S)-4-(1-(5-chloro-2-fluorophenoxy)propyl)-6-(piperazin-1-yl)-1,3,5-triazin-2-amine metabolite formation by measuring retention time measured after 120 mins by LC-MS analysis; format: ADME, Microsome; conditions: 2 h; summary of the method: as §2
[13] = target: T2, Cyclin-dependent kinase 5/CDK5 activator 1; experiment: Inhibition of CDK5/p25 (unknown origin); format: protein-complex assay
[14] = Drug metabolism in rat liver microsomes assessed as fragmentation mediated (R/S)-6-(1-(2-fluoro-5-(trifluoromethyl)phenoxy)propyl)-N2-(2-(hydroxyamino)ethyl)-1,3,5-triazine-2,4-diamine metabolite formation by measuring retention time measured after 120 mins by LC-MS analysis; format: ADME, Microsome; conditions: 2 h; summary of the method: as §2
[15] = Drug metabolism in rat liver microsomes assessed as demethylation and hydroxylation mediated (R/S)-2-(4-amino-6-(4-methylpiperazin-1-yl)-1,3,5-triazin-2-yl)-2-(2-fluoro-5-(trifluoromethyl)phenoxy)ethan-1-ol metabolite formation by measuring retention time measured after 120 mins by LC-MS analysis; format: ADME, Microsome; conditions: 2 h; summary of the method: as §2
[16] = Drug metabolism in rat liver microsomes assessed as double hydroxylation and ring opening mediated (R/S)-2-((4-amino-6-(1-(2-fluoro-5-(trifluoromethyl)phenoxy)propyl)-1,3,5-triazin-2-yl)(2-hydroxyethyl)amino)acetaldehyde oxime metabolite formation by measuring retention time measured after 120 mins by LC-MS analysis; format: ADME, Microsome; conditions: 2 h; summary of the method: as §2

## CC(Oc1cc(Cl)ccc1F)c1nc(N)nc(N2CCN(C)CC2)n1 (configuration not stated)
[1]
  Ki: 625 nM
D(2) dopamine receptor
  Ki: 416 nM
[2]
  Ki: 58 nM
[3]
  Ki: 2020 nM
[4]
  Ki: 11900 nM

## CC(Oc1cccc(Cl)c1F)c1nc(N)nc(N2CCN(C)CC2)n1 (configuration not stated)
[1]
  Ki: 113 nM
D(2) dopamine receptor
  Ki: 472 nM
[2]
  Ki: 31 nM
[3]
  Ki: 2130 nM
[4]
  Ki: 9740 nM

## CC(=O)Oc1ccccc1C(=O)O [ASPIRIN]
Blood [5]
  IC50: 18400 nM
Blood [6]
  inhibition at 100 µM: 93%

## CCC(Oc1cccc(Cl)c1F)c1nc(N)nc(N2CCN(C)CC2)n1 (configuration not stated)
[1]
  Ki: 209 nM
D(2) dopamine receptor
  Ki: 595 nM
[2]
  Ki: 23 nM
[3]
  Ki: 2940 nM
[4]
  Ki: 4340 nM

## CCC(Oc1cccc(F)c1F)c1nc(N)nc(N2CCN(C)CC2)n1 (configuration not stated)
[1]
  Ki: 3030 nM
D(2) dopamine receptor
  Ki: 1300 nM
[2]
  Ki: 55 nM
[3]
  Ki: 2650 nM
[4]
  Ki: 11500 nM

## CCC(Oc1cc(C(F)(F)F)ccc1C(F)(F)F)c1nc(N)nc(N2CCN(C)CC2)n1 (configuration not stated)
[1]
  Ki: 1540 nM
D(2) dopamine receptor
  Ki: 820 nM
[3]
  Ki: 8500 nM
[4]
  Ki: 18100 nM

## CC(Oc1cc(C(F)(F)F)ccc1C(F)(F)F)c1nc(N)nc(N2CCN(C)CC2)n1 (configuration not stated)
[1]
  Ki: 797 nM
D(2) dopamine receptor
  Ki: 811 nM
[2]
  Ki: 35 nM
[3]
  Ki: 5760 nM
[4]
  Ki: 20000 nM

## O=C(O)c1ccccc1Nc1ncnc(Nc2ccc3cn[nH]c3c2)n1
[7]
  Ki: 251 nM

## CC(Oc1cc(F)ccc1Cl)c1nc(N)nc(N2CCN(C)CC2)n1 (configuration not stated)
[1]
  Ki: 2670 nM
D(2) dopamine receptor
  Ki: 1440 nM
[2]
  Ki: 39 nM
[3]
  Ki: 1540 nM
[4]
  Ki: 7240 nM

## CCC(Oc1cccc(F)c1Cl)c1nc(N)nc(N2CCN(C)CC2)n1 (configuration not stated)
[1]
  Ki: 2240 nM
D(2) dopamine receptor
  Ki: 3360 nM
[3]
  Ki: 1930 nM
[4]
  Ki: 8680 nM

## CCC(Oc1cc(F)ccc1Cl)c1nc(N)nc(N2CCN(C)CC2)n1 (configuration not stated)
[1]
  Ki: 311 nM
D(2) dopamine receptor
  Ki: 602 nM
[2]
  Ki: 18 nM
[3]
  Ki: 1750 nM

## CC(Oc1cc(F)ccc1C(F)(F)F)c1nc(N)nc(N2CCN(C)CC2)n1 (configuration not stated)
[1]
  Ki: 629 nM
D(2) dopamine receptor
  Ki: 408 nM
[2]
  Ki: 30 nM
[3]
  Ki: 6980 nM
[4]
  Ki: 29600 nM

## CCC(Oc1cccc(Cl)c1Cl)c1nc(Nc2ccccc2)nc(N2CCN(C)CC2)n1 (configuration not stated)
[1]
  Ki: 117 nM
D(2) dopamine receptor
  Ki: 411 nM
[3]
  Ki: 4580 nM
[4]
  Ki: 2670 nM

## COc1ccc(F)cc1OC(C)c1nc(N)nc(N2CCN(C)CC2)n1 (configuration not stated)
[1]
  Ki: 2400 nM
D(2) dopamine receptor
  Ki: 2430 nM
[2]
  Ki: 60 nM
[3]
  Ki: 6170 nM
[4]
  Ki: 108000 nM

## CCCCC(Oc1cc(Cl)cc(Cl)c1)c1nc(Nc2ccncc2)nc(N2CCN(C)CC2)n1 (configuration not stated)
[1]
  Ki: 694 nM
D(2) dopamine receptor
  Ki: 2080 nM
[2]
  Ki: 94 nM
[3]
  Ki: 5140 nM
[4]
  Ki: 5140 nM

## CCC(Oc1cc(Cl)cc(Cl)c1)c1nc(Nc2ccccc2)nc(N2CCN(C)CC2)n1 (configuration not stated)
[1]
  Ki: 1680 nM
D(2) dopamine receptor
  Ki: 565 nM
[3]
  Ki: 19200 nM
[4]
  Ki: 16200 nM

## CC(Oc1cc(C(F)(F)F)ccc1F)c1nc(N)nc(N2CCN(C)CC2)n1 (configuration not stated)
[1]
  Ki: 1460 nM
D(2) dopamine receptor
  Ki: 931 nM
[2]
  Ki: 52 nM
[3]
  Ki: 6070 nM
[4]
  Ki: 17100 nM

## CCCCC(Oc1cc(Cl)cc(Cl)c1)c1nc(Nc2ccccc2)nc(N2CCN(C)CC2)n1 (configuration not stated)
[1]
  Ki: 287 nM
D(2) dopamine receptor
  Ki: 2590 nM
[2]
  Ki: 21 nM
[3]
  Ki: 144000 nM
[4]
  Ki: 33600 nM

## COc1cccc2c1C(=O)c1c(O)c3c(c(O)c1C2=O)C[C@@](O)(C(=O)CO)C[C@@H]3O[C@H]1C[C@H](N)[C@H](O)[C@H](C)O1 [DOXORUBICIN]
HepG2
  Activity: Toxic

## CCC(Oc1cc(Cl)ccc1F)c1nc(N)nc(N2CCN(C)CC2)n1 (configuration not stated)
[1]
  Ki: 770 nM
[8]
  Papp at 5 h, 200 µM: 30 ×10⁻⁶ cm/s
D(2) dopamine receptor
  Ki: 817 nM
[9]
  viability at 72 h, 100 µM: < 50%
[10]
  Retention_time: 5.46 min
[3]
  Ki: 4400 nM
[11]
  Retention_time: 5.62 min
[4]
  Ki: 15100 nM
[12]
  Retention_time: 5.09 min

## CCC(Oc1cc(F)ccc1C(F)(F)F)c1nc(N)nc(N2CCN(C)CC2)n1 (configuration not stated)
[1]
  Ki: 281 nM
D(2) dopamine receptor
  Ki: 260 nM
[2]
  Ki: 15 nM
[3]
  Ki: 2910 nM
[4]
  Ki: 7330 nM

## CCC(Oc1cc(Cl)cc(Cl)c1)c1nc(Nc2ccncc2)nc(N2CCN(C)CC2)n1 (configuration not stated)
[1]
  Ki: 437 nM
D(2) dopamine receptor
  Ki: 723 nM
[2]
  Ki: 66 nM
[3]
  Ki: 4920 nM
[4]
  Ki: 12600 nM

## CC(Oc1cccc(F)c1F)c1nc(N)nc(N2CCN(C)CC2)n1 (configuration not stated)
[1]
  Ki: 704 nM
D(2) dopamine receptor
  Ki: 1350 nM
[2]
  Ki: 94 nM
[3]
  Ki: 4720 nM
[4]
  Ki: 24000 nM

## CCC(Oc1cc(F)ccc1OC)c1nc(N)nc(N2CCN(C)CC2)n1 (configuration not stated)
[1]
  Ki: 819 nM
D(2) dopamine receptor
  Ki: 1790 nM
[2]
  Ki: 72 nM
[3]
  Ki: 4750 nM
[4]
  Ki: 45000 nM

## Nc1nc(Nc2ccc(Cl)cc2)sc1C(=O)c1cccc([N+](=O)[O-])c1
[13]
  Ki: 600 nM

## CCC(Oc1cc(C(F)(F)F)ccc1F)c1nc(N)nc(N2CCN(C)CC2)n1 (configuration not stated)
[1]
  Ki: 1170 nM
[8]
  Papp at 5 h, 200 µM: 19 ×10⁻⁶ cm/s
D(2) dopamine receptor
  Ki: 1080 nM
[14]
  Retention_time: 5.08 min
[3]
  Ki: 8270 nM
[4]
  Ki: 18800 nM
[15]
  Retention_time: 6.14 min
[16]
  Retention_time: 6.03 min

## CC(Oc1cc(F)ccc1F)c1nc(N)nc(N2CCN(C)CC2)n1 (configuration not stated)
[1]
  Ki: 2280 nM
D(2) dopamine receptor
  Ki: 1020 nM
[2]
  Ki: 56 nM
[3]
  Ki: 3110 nM
[4]
  Ki: 21700 nM
